High-throughput results as filed in PubChem.
PKD1 inh: inhibitors of human PKD1 kinase; hit rate 0.056% among 200,000; inhibition, % (test concentration not listed); Q15139; AID 797; PKD1 kinase fluorescence polarization assay; in the data active = inhibition above about 50%
ROMK mod: modulators of human ROMK potassium channel; P48048; Tet-inducible ROMK, thallium flux fluorescence; actives lie on both sides; B-score at 10 µM; hit rate 2% among 130,000; AID 1918;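 active = signal ratio slope over the read window, or its plate-corrected B-score, at least 3 SD from the plate mean, either direction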;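 note: B-score of the F/F0 ratio slope over 7 to 12 s after thallium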
Mdm2 ligase inh: Mdm2 E3 ligase (human) inhibition; cell-based MDM2 ubiquitination luciferase reporter, 2 h; 0 = plate control, 100 = twice control, blank-subtracted; signal enhancement, % at 5 µM; hit rate 0.11% among 210,000;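 active = signal enhancement of 30% or more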;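 note: luminescence tracks abundance of the self-degrading MDM2-luciferase fusion protein; higher signal means inhibition of MDM2 E3 ligase activity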
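Assay system: stable mammalian line carrying autodegrading MDM2–luciferase fusion reporter; Input: 2000 cells in each well; Compound dosing: single-point 5 µM; Schedule: 2 h compound exposure at 37 °C; Signal: SteadyLite luciferase luminescence after 15 min room-temperature reagent incubation; Evaluation: % luminescence enhancement versus blank-corrected plate control mean; Benchmarks: plate controls and plate blanks.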
Calpain2 inh: calpain II (pig) inhibition; hit rate 0.37% among 220,000; inhibition, % at 16 µM; AID 1236; purified calpain II, fluorogenic peptide substrate, 30 min;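 active = inhibition above about 50%, limit read from the data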
Arbovirus anti: blocks arbovirus infection | inhibition, % at 10 µM | AID 1251 | hit rate 0.37% among 200,000 | arbovirus infection cell-based antiviral screen; in the data active = inhibition above about 30%
KCC2 mod: modulates chloride dependent transport by human KCC2; B-score of Tl+ flux slope (higher = more flux/activation; lower = inhibition) at 10 µM; hit rate 2.2% among 190,000; KCC2 cells, thallium flux FluoZin-2 fluorescence;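 active = thallium flux slope and its plate-corrected score both differing from the plate sample mean at a set confidence after two filtering rounds, in either direction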;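 note: slope of fluorescence scaled to starting intensity during 10 to 20 s after thallium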
Target sequence (Q9H2X9 whole entry, looked up): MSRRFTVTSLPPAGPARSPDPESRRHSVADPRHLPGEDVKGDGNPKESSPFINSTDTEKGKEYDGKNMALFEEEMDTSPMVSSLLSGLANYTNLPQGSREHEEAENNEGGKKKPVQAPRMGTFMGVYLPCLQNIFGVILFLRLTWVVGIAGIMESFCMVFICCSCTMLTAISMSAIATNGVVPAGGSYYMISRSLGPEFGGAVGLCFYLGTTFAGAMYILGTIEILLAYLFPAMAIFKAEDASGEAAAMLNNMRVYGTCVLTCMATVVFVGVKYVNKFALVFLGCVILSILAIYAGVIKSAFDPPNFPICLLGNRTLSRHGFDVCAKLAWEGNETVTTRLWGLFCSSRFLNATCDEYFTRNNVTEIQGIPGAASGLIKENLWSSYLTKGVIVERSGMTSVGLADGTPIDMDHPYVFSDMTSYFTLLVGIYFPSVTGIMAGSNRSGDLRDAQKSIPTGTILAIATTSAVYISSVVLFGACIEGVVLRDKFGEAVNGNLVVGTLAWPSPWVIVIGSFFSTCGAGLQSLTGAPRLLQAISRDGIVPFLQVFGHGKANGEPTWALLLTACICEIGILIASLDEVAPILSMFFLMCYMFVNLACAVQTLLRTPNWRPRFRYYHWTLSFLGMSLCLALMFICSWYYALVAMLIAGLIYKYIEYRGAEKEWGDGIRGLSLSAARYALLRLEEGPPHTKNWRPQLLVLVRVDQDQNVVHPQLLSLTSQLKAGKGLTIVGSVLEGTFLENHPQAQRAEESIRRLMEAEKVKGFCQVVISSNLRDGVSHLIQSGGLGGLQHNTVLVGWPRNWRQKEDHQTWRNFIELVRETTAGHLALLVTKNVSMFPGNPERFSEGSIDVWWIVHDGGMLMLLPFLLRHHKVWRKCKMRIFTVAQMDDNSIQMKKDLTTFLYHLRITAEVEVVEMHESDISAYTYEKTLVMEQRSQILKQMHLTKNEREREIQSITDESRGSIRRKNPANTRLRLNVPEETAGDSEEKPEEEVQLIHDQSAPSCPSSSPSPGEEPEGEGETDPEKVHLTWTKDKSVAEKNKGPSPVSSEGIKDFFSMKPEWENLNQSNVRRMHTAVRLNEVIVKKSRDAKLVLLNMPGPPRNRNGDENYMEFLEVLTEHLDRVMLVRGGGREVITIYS
KCC2 sec1: confirmation of human KCC2 transport modulators. shares compounds with KCC2 mod. HEK293-KCC2, thallium flux, FluoZin2 fluorescence; stronger effect = higher value. normalised thallium flux (F/F0 slope) at 10 µM. hit rate 15% among 3,700;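 active = thallium flux slope above the same plate's solvent-only control mean plus 3 SD; inconclusive = the two replicate wells disagree; inactive = no significant difference from solvent-only control wells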
KCC2 bumet counter: thallium flux despite bumetanide block in KCC2 cells, secondary assay 3 | shares compounds with KCC2 mod | HEK293-KCC2 + bumetanide/ouabain, thallium flux FluoZin2; stronger effect = higher value | normalized thallium flux at 10 µM | hit rate 49% among 3,700;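 active = thallium entry rate above the same plate's blocked-transporter control wells by more than 3 SD; inconclusive = the two repeat wells disagree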;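 note: raw slope of fluorescence over initial fluorescence between 10 and 20 s after thallium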
KCC2 sec2: confirmation of human KCC2 transport modulators. hit rate 23% among 3,700. shares compounds with KCC2 mod. normalized thallium flux at 10 µM. HEK293-KCC2, thallium flux FluoZin2 fluorescence; actives lie on both sides; F/F0 rise rate, 10–20 s post-thallium. AID 1715;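 active = thallium flux slope more than 3 SD above or below the plate's solvent-only control mean, mostly below; inconclusive = the two repeat wells disagreed; inactive = no significant shift from solvent-only controls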;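 note: raw slope with 0.1% DMSO as baseline and bumetanide as block control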
HEK293 Tl flux: acts in parental HEK cells, KCC2 counter-screen; shares compounds with KCC2 mod; HEK293 parental cells, thallium flux FluoZin2, ouabain; baseline-ratio fluorescence slope, 10–20 s after thallium; thallium flux rate (normalised fluorescence) at 10 µM; hit rate 46% among 3,700;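 active = thallium flux rate significantly above the same plate's solvent-only control wells, beyond their mean plus 3 SD; inconclusive = the two replicate wells gave conflicting results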
KCC2 retest ouab: KCC2 (human) modulation, ouabain retest | shares compounds with KCC2 mod | HEK293-KCC2, thallium flux FluoZin2 fluorescence; bidirectional: low = inhibitor, high = activator | raw Tl+ flux slope (below DMSO = inhibition, above = activation) at 10 µM | hit rate 48% among 3,700;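 active = thallium flux slope beyond 3 SD from same-plate DMSO control mean in most replicates, usually higher, sometimes lower; inconclusive = repeat tests gave conflicting results; inactive = no significant difference from controls in most replicates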;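 note: slope of initial-normalized fluorescence between seconds 10 and 20 after thallium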
HEK counter2: acts in parental HEK cells, second KCC2 counter-screen; shares compounds with KCC2 mod; hit rate 33% among 3,700; HEK293 parental, thallium flux FluoZin-2 fluorescence slope; AID 1718; thallium flux slope at 10 µM;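 active = thallium flux slope above the same plate's solvent-control mean plus 3 SD in both duplicate wells; inconclusive = duplicate wells that disagreed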;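 note: run without ouabain in cells lacking the KCC2 cotransporter; slope of fluorescence scaled to its starting value between 10 and 20 s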
* = called active by the depositor. A selection: hits, their analogues and other compounds. The true share with any hit is near 3.7%.

Results for O=C(NNC(=O)c1cccs1)c1ccco1 ?
PKD1 inh: -3; ROMK mod: 1.1; Mdm2 ligase inh: 0; Calpain2 inh: 3; Arbovirus anti: 1; KCC2 mod: 0.23

What do the screens show for `CCOc1ccccc1N1C(=O)c2ccc(C(=O)Nc3cccnc3)cc2C1=O`?
PKD1 inh: -6; Mdm2 ligase inh: -19; Calpain2 inh: -18; Arbovirus anti: 2; KCC2 mod: -4.6*; KCC2 sec1: 0.009; KCC2 bumet counter: 0.0069; KCC2 sec2: 0.032; HEK293 Tl flux: 0.0076; KCC2 retest ouab: 0.023; HEK counter2: 0.011

What do the screens show for `CCOc1c2ccc(C(=O)NCc3ccc4c(c3)OCO4)cc2nn1CC`?
PKD1 inh: -7; ROMK mod: 0.17; Mdm2 ligase inh: 2; Calpain2 inh: inactive; Arbovirus anti: 3; KCC2 mod: 0.93

Results for Cc1cc(C)cc(C(=O)NCC(=O)OCC(=O)c2cc(C)n(CC(F)(F)F)c2C)c1 ?
PKD1 inh: 1; ROMK mod: 0.03; Mdm2 ligase inh: 11; Calpain2 inh: 6; Arbovirus anti: -1; KCC2 mod: 0.74

What do the screens show for `CC1CCCN(C(=O)CCCn2c(=S)[nH]c3ccccc3c2=O)C1` (stereo unspecified)?
PKD1 inh: -2; ROMK mod: -0.0087; Mdm2 ligase inh: 14; Calpain2 inh: 9; Arbovirus anti: 2; KCC2 mod: 3.2*; KCC2 sec1: 0.007; KCC2 bumet counter: 0.0099*; KCC2 sec2: 0.032; HEK293 Tl flux: 0.0099*; KCC2 retest ouab: inconclusive; HEK counter2: 0.012*

How did CC(C)(C)n1[nH]c2c3c(ccc2c1=O)C(=O)c1ccccc1C3=O do in these assays?
PKD1 inh: -11; ROMK mod: 0.16; Mdm2 ligase inh: -13; Calpain2 inh: -36; Arbovirus anti: -37; KCC2 sec1: 0.0056; KCC2 bumet counter: 0.0053; KCC2 sec2: 0.029; HEK293 Tl flux: 0.0082; KCC2 retest ouab: 0.019; HEK counter2: 0.012

Results for Cc1cccc(NC(=O)Cn2c(O)c(N=NC(=O)c3ccncc3)c3ccccc32)c1 ?
PKD1 inh: -11; ROMK mod: 0.74; Mdm2 ligase inh: -3; Calpain2 inh: -114; Arbovirus anti: 1; KCC2 mod: 0.24

How did O=C(CCCn1c(=S)[nH]c2ccccc2c1=O)NC1CCCC1 do in these assays?
PKD1 inh: 1; ROMK mod: 0.4; Mdm2 ligase inh: -12; Calpain2 inh: -1; Arbovirus anti: -7; KCC2 mod: 0.085

Results for O=C(Nc1ccc2[nH]c(=S)sc2c1)Nc1ccccc1F ?
Mdm2 ligase inh: -18; Calpain2 inh: 17; KCC2 mod: 23*; KCC2 sec1: 0.0062; KCC2 bumet counter: 0.034*; KCC2 sec2: inconclusive; HEK293 Tl flux: 0.019*; KCC2 retest ouab: 0.033*; HEK counter2: 0.021*

How did O=C(NC(=S)NCCC1=CCCCC1)c1ccc(Br)o1 do in these assays?
PKD1 inh: 2; ROMK mod: -0.61; Mdm2 ligase inh: -18; Calpain2 inh: 23; Arbovirus anti: 1; KCC2 mod: 59*; KCC2 sec1: inconclusive; KCC2 bumet counter: 0.066*; KCC2 sec2: 0.075*; HEK293 Tl flux: 0.077*; KCC2 retest ouab: 0.077*; HEK counter2: 0.07*

Results for O=C(NC(=S)Nc1ccccc1[N+](=O)[O-])c1ccco1 ?
PKD1 inh: 0; ROMK mod: 0.38; Mdm2 ligase inh: 6; Calpain2 inh: 13; Arbovirus anti: 2; KCC2 mod: 25*; KCC2 sec1: 0.017*; KCC2 bumet counter: 0.077*; KCC2 sec2: 0.038; HEK293 Tl flux: 0.032*; KCC2 retest ouab: 0.064*; HEK counter2: 0.016*
